Each block holds one compound with its values, some of them ahead of it. The source made the active and inactive calls. The calls are words filed in the database; no cut-off is given here.
Legend:
[1] = target: T1, AMP-activated protein kinase, AMPK (Homo sapiens) (UniProt P54646+O43741+P54619+Q9UGJ0+Q9Y478+Q13131+Q9UGI9); test: Activation of AMPK in human HepG2 cells assessed as induction of glucose consumption at 1 uM treated over 24 hrs by glucose oxidase method relative to control; type: cell-based
Summary of the method: (§1)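 HepG2 cells kept in DMEM (25 mM D-glucose) with 10% serum at 37 °C, 5% CO2. At 80-90% confluence the medium was switched to serum-free RPMI-1640 with 11.1 mM glucose and 0.2% BSA. Compounds in DMSO (0.5% v/v vehicle control) were given for 24 h. Medium glucose was read by glucose oxidase; consumption = cell-free blank wells minus cell wells. Student's t test against control.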

[2] = target: T1, AMP-activated protein kinase, AMPK (Homo sapiens); test: Activation of AMPK in human HepG2 cells assessed as induction of glucose consumption treated over 24 hrs by glucose oxidase method; type: cell-based; summary of the method: as §1
[3] = target: T1, AMP-activated protein kinase, AMPK (Homo sapiens); test: Activation of AMPK in human HepG2 cells assessed as induction of glucose consumption at 10 uM treated over 24 hrs by glucose oxidase method relative to control; type: cell-based; summary of the method: as §1
[4] = target: T1, AMP-activated protein kinase, AMPK (Homo sapiens); test: Activation of AMPK in human HepG2 cells assessed as induction of glucose consumption at 0.1 uM treated over 24 hrs by glucose oxidase method relative to control; type: cell-based; summary of the method: as §1
HepG2 [5] = test: Induction of AMPKalpha phosphorylation at Thr172 residue in human HepG2 cells at 10 uM by Western blot analysis; type: cell-based
Summary of the method: (§2)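 HepG2 cells were treated at 10 μM and lysed in pH 7.5 Tris buffer containing NaF, β-glycerophosphate, EDTA/EGTA, Triton X-100 and protease inhibitors, then cleared at 10,000 × g for 30 min at 4 °C. Equal lysate volumes were run on 8% SDS-PAGE and transferred to PVDF. Blots were probed for p-AMPKα (Thr172) and p-ACC (Ser79) with HRP secondary antibodies.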

HepG2 [6] = test: Activation of AMPKalpha in human HepG2 cells assessed as ACC phosphorylation at Ser79 residue at 10 uM by Western blot analysis; type: cell-based; summary of the method: as §2
[7] = AUC (0 to t) in Sprague-Dawley rat at 5 mg/kg, iv by LC/MS/MS analysis; type: ADME, organism-based; settings: in vivo
Summary of the method: (§3)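 SD rats, three male and three female. Given iv at 5 mg/kg and intragastric at 20 mg/kg; the oral dose went by gavage in 20% 1,2-propanediol/80% water. Heparinized blood was sampled over 32 h post dose. Plasma was extracted with EtOAc and measured by LC/MS/MS. Non-compartmental analysis gave the PK parameters (n = 6).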

Rattus norvegicus [8] = test: Half life in Sprague-Dawley rat at 20 mg/kg, ig by LC/MS/MS analysis; type: ADME, organism-based; settings: in vivo, po; summary of the method: as §3
Rattus norvegicus [9] = test: Volume of distribution in Sprague-Dawley rat at 5 mg/kg, iv by LC/MS/MS analysis; type: ADME, organism-based; settings: in vivo; summary of the method: as §3
Mus musculus [10] = test: Hypoglycemic activity in db/db mouse assessed as decrease in blood glucose level at 30 mg/kg, po administered as single dose measured at 3 hrs post last dose (reference value: 0.0 +/- 4.1%); type: functional; set-up: scale not given: the % may be the effect or the level left
Mus musculus [11] = test: Toxicity in db/db mouse assessed as increase in body weight at 30 mg/kg, po treated for 1 to 3 weeks measured at 3 hrs post last dose relative to control; type: organism-based; settings: in vivo
[12] = Bioavailability in Sprague-Dawley rat at 20 mg/kg, ig by LC/MS/MS analysis; type: ADME, organism-based; settings: in vivo, po; summary of the method: as §3
[13] = AUC (0 to infinity) in Sprague-Dawley rat at 5 mg/kg, iv by LC/MS/MS analysis; type: ADME, organism-based; set-up: dose 5 mg/kg, route intravenous, time infinity; settings: in vivo; summary of the method: as §3
[14] = AUC (0 to infinity) in Sprague-Dawley rat at 20 mg/kg, ig by LC/MS/MS analysis; type: ADME, organism-based; set-up: dose 20 mg/kg, route intragastric, time infinity; settings: in vivo, po; summary of the method: as §3
Mus musculus [15] = test: Potency index, ratio of test compound to GY3 hypoglycemic activity in db/db mouse assessed as decrease in blood glucose level at 30 mg/kg, po treated for 3 week measured at 3 hrs post last dose; type: functional
Rattus norvegicus [16] = test: Clearance in Sprague-Dawley rat at 20 mg/kg, ig by LC/MS/MS analysis; type: ADME, organism-based; settings: in vivo, po; summary of the method: as §3
[17] = AUC (0 to t) in Sprague-Dawley rat at 20 mg/kg, ig by LC/MS/MS analysis; type: ADME, organism-based; settings: in vivo, po; summary of the method: as §3
Mus musculus [18] = test: Hypoglycemic activity in db/db mouse assessed as decrease in blood glucose level at 30 mg/kg, po treated for 2 week measured at 3 hrs post last dose (reference value: 0.0 +/- 4.0%); type: functional; set-up: scale not given: the % may be the effect or the level left
Mus musculus [19] = test: Hypolipemic activity in db/db mouse assessed as plasma fasting triglyceride level at 30 mg/kg, po treated for 3 consecutive weeks (reference value: 0.70 to 0.97 mM); type: functional
Rattus norvegicus [20] = test: Volume of distribution in Sprague-Dawley rat at 20 mg/kg, ig by LC/MS/MS analysis; type: ADME, organism-based; settings: in vivo, po; summary of the method: as §3
Mus musculus [21] = test: Hypoglycemic activity in db/db mouse assessed as decrease in blood glucose level at 30 mg/kg, po treated for 3 week measured at 3 hrs post last dose (reference value: 0.0 +/- 6.8%); type: functional; set-up: scale not given: the % may be the effect or the level left
[22] = Cmax in Sprague-Dawley rat at 20 mg/kg, ig by LC/MS/MS analysis; type: ADME, organism-based; set-up: dose 20 mg/kg, route intragastric; settings: in vivo, po; summary of the method: as §3
Rattus norvegicus [23] = test: Clearance in Sprague-Dawley rat at 5 mg/kg, iv by LC/MS/MS analysis; type: ADME, organism-based; settings: in vivo; summary of the method: as §3
[24] = Tmax in Sprague-Dawley rat at 20 mg/kg, ig by LC/MS/MS analysis; type: ADME, organism-based; settings: in vivo, po; summary of the method: as §3
Rattus norvegicus [25] = test: Half life in Sprague-Dawley rat at 5 mg/kg, iv by LC/MS/MS analysis; type: ADME, organism-based; settings: in vivo; summary of the method: as §3
Mus musculus [26] = test: Hypoglycemic activity in db/db mouse assessed as decrease in blood glucose level at 30 mg/kg, po treated for 1 week measured at 3 hrs post last dose (reference value: 0.0 +/- 8.6%); type: functional; set-up: scale not given: the % may be the effect or the level left
Mus musculus [27] = test: Hypolipemic activity in db/db mouse assessed as total plasma cholesterol level at 30 mg/kg, po treated for 3 consecutive weeks (reference value: 6.05 to 6.98 mM); type: functional

- Activity [1]: 30.2%
- Activity [2]: Dose-dependent effect
- Activity [3]: 72.9 to 82.5%
- Activity [4]: 15.5%
SMILES: O=C(O)C1CCc2c(c3cc(OCc4ccccc4)ccc3n2C(=O)c2ccc(Cl)cc2)C1 (stereo in doubt; 7a) [listing 1 of 2 here]
- Activity (HepG2 [5]): Active
- Activity (HepG2 [6]): Active

- Activity [1]: 20.1%
- Activity [2]: Dose-dependent effect
- Activity [3]: 53.4 to 68.8%
- Activity [4]: 0.11%
SMILES: O=C(O)C1CCc2c(c3cc(OCc4ccc(F)cc4)ccc3n2C(=O)c2ccc(Cl)cc2)C1 (centres undefined)

- Activity [3]: 30.4%
SMILES: O=C(O)C1CCc2c(c3cc(OCc4ccccc4)ccc3n2Cc2ccccc2)C1 (centres undefined)

- AUC(0-t) [7]: 39600 ng·h/mL
- t1/2 (Rattus norvegicus [8]): 6.46 h
- Vd (Rattus norvegicus [9]): 2.7 L/kg
- bioavailability [12]: 20.2%
- AUC(0-inf) [13]: 71000 ng·h/mL
- AUC(0-inf) [14]: 48300 ng·h/mL
- CL (Rattus norvegicus [16]): 7.5 mL/min/kg
- AUC(0-t) [17]: 32000 ng·h/mL
- Vd (Rattus norvegicus [20]): 9.98 L/kg
- Cmax [22]: 2320 ng/mL
- CL (Rattus norvegicus [23]): 1.2 mL/min/kg
- Tmax [24]: 7.83 h
- t1/2 (Rattus norvegicus [25]): 7.2 h
SMILES: O=C(O)C1CCc2c(c3cc(OCc4ccccc4)ccc3n2C(=O)c2ccc(Cl)cc2)C1 (stereo in doubt; 7a) [listing 2 of 2 here]
- Activity (Mus musculus [10]): 30.6%
- Activity (Mus musculus [11]): 10.4%
- Ratio (Mus musculus [15]): 2
- Activity (Mus musculus [18]): 19.6%
- Activity (Mus musculus [19]): 0.54 mM
- Activity (Mus musculus [21]): 28%
- Activity (Mus musculus [26]): 29.3%
- Activity (Mus musculus [27]): 6.93 mM

- Activity [1]: 27.3%
- Activity [2]: Dose-dependent effect
- Activity [3]: 55.3 to 60.6%
- Activity [4]: 1.79%
SMILES: O=C(O)C1CCc2c(c3cc(OCc4ccccc4)ccc3n2C(=O)c2ccc(Cl)cc2)C1 (stereo in doubt; (+)-7a)
- Activity (HepG2 [5]): Active
- Activity (HepG2 [6]): Active

- Activity [3]: 55.1%
SMILES: O=C(O)C1CCc2c(c3cc4c(cc3n2C(=O)c2ccc(Cl)cc2)OCO4)C1 (centres undefined)

- Activity [3]: 47.5%
SMILES: Cc1nc(C)c(COc2ccc3c(c2)c2c(n3C(=O)c3ccc(Cl)cc3)CCC(C(=O)O)C2)nc1C (centres undefined)
- Activity (HepG2 [5]): Active
- Activity (HepG2 [6]): Active

- Activity [3]: 50.5%
SMILES: COc1ccc2c(c1)c1c(n2C(=O)c2ccc(Cl)cc2)CCC(C(=O)O)C1 (centres undefined)

SMILES: CCc1ccc(CCOc2ccc(CC3SC(=O)NC3=O)cc2)nc1 (centres undefined) [PIOGLITAZONE]
- Activity (Mus musculus [10]): 21.9%
- Activity (Mus musculus [11]): 16.3%
- Activity (Mus musculus [18]): 34.5%
- Activity (Mus musculus [19]): 0.51 mM
- Activity (Mus musculus [21]): 37.4%
- Activity (Mus musculus [26]): 37.1%
- Activity (Mus musculus [27]): 7.89 mM

- Activity [3]: 60.3%
SMILES: COc1ccc(S(=O)(=O)n2c3c(c4cc(OCc5ccccc5)ccc42)CC(C(=O)O)CC3)cc1 (centres undefined)

- Activity [1]: 35.6%
- Activity [2]: Dose-dependent effect
- Activity [3]: 76.4 to 85.5%
- Activity [4]: 12.9%
SMILES: O=C(O)C1CCc2c(c3cc(OCc4ccccc4)ccc3n2C(=O)c2ccc(Cl)cc2)C1 (single isomer, unassigned; (-))
- Activity (HepG2 [5]): Active
- Activity (HepG2 [6]): Active

SMILES: Cc1c(CC(=O)O)c2cc(OCc3ccccc3)ccc2n1C(=O)c1ccc(Cl)cc1
- Activity (Mus musculus [10]): 32.9%
- Activity (Mus musculus [11]): 8.5%
- Activity (Mus musculus [18]): 30.3%
- Activity (Mus musculus [19]): 0.79 mM
- Activity (Mus musculus [21]): 13.5%
- Activity (Mus musculus [26]): 25.7%
- Activity (Mus musculus [27]): 7.78 mM

Source: ChEMBL document CHEMBL4196071, “Discovery of tetrahydrocarbazoles with potent hypoglycemic and hypolipemic activities” (Eur J Med Chem, 2018)
